Results taken from ChEMBL document CHEMBL3351489, “Design, synthesis, and structure-activity relationships of a series of novel N-aryl-2-phenylcyclopropanecarboxamide that are potent and orally active orexin receptor antagonists” (Bioorg Med Chem, 2014).
Values after ≈ are worked out from the molar mass of the structure shown. Active and inactive are the calls of the source. The calls are words filed in the database; no cut-off is given here.

Tests used:
[1] = molecular target: T1, Orexin/Hypocretin receptor type 1 (Homo sapiens, UniProt O43613); assay: Displacement of [125I]-Orexin A from human OX1R expressed in CHO cells after 30 mins by topcount analysis; assay type: cell-based
T1 sequence (O43613 whole entry): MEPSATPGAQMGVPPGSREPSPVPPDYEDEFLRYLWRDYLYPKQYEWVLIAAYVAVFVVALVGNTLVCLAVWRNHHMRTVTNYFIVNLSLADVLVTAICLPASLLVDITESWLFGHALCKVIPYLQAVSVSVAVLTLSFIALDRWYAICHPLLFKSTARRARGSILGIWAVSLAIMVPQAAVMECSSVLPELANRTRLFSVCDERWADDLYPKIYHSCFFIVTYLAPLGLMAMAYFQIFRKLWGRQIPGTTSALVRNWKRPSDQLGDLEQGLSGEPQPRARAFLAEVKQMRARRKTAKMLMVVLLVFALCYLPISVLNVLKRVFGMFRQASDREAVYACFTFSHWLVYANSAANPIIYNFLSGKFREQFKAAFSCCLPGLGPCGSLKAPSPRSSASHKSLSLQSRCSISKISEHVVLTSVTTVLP
In short: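 Membranes from CHO cells expressing human OX1R, […] per well, in 25 mM HEPES pH 7.5 with MgCl2, CaCl2, 0.5% BSA, sodium azide, Tween 20; incubated with [125I]-orexin A 30 min at rt on scintillation plate, washed, counted. Nonspecific binding with excess unlabelled orexin A; % inhibition from DPM; mean of 3 wells, single measurement.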

Orexin receptor type 2 = molecular target: T2, Orexin receptor type 2 (Homo sapiens, UniProt O43614); assay: Displacement of [125I]-Orexin A from human OX2R expressed in CHO cells after 30 mins by topcount analysis; assay type: cell-based
T2 sequence (O43614 whole entry): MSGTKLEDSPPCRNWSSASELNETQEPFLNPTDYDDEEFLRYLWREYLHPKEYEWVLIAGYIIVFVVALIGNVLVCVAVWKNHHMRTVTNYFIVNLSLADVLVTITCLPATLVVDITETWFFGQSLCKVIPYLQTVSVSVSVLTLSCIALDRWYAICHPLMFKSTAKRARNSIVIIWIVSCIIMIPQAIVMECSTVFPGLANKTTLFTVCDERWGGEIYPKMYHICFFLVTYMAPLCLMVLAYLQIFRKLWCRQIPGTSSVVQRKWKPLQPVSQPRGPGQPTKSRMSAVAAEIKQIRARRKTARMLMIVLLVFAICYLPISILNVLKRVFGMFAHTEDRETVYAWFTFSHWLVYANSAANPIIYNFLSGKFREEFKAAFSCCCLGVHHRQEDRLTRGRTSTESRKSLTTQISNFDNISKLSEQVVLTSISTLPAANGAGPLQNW

[2] = Aqueous solubility of the compound in PBS at pH 7.4 after 15 mins by HPLC method; assay type: physicochemical
[3] = Ratio of efflux ratio of permeability in pig LLC-MDR1 cells to efflux ratio of permeability in pig LLC-PK1 cells; assay type: ADME, cell-based, Sus scrofa
In short: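 LLC-PK1 and MDR1-transfected LLC-PK1 cells grown 5 days on porous inserts (5% CO2, 37 °C). Monolayers preincubated 2 h in HBSS with 10 mM HEPES; compound added apical or basal, 2 h at 37 °C. Receiver side sampled, quantified by LC/MS; Papp from permeated amount, time, initial concentration and membrane area.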

Mus musculus [4] = assay: Induction of sleep in po dosed C57BL/6NCrlCrlj mouse assessed as reduction in wakefulness time up to 3 hrs by EEG/EMG analysis; assay type: functional, organism-based
In short: (§1)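 Mice with EEG/EMG recording dosed orally (30 or 100 mg/kg, vehicle 10% Cremophor EL, 5% DMSO in saline; n = 7) immediately before lights out. Signals sampled at 128 Hz, 50 Hz filtered; 10-s epochs auto-scored as wake, non-REM or REM, then checked by a blinded observer. Minutes summed hourly and over 3 h; one-way ANOVA with Dunnett versus vehicle.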

Mus musculus [5] = assay: Induction of non-REM sleep in po dosed C57BL/6NCrlCrlj mouse up to 3 hrs by EEG/EMG analysis; assay type: functional, organism-based; in short: as §1
Mus musculus [6] = assay: Induction of REM sleep in C57BL/6NCrlCrlj mouse at 30 to 100 mg/kg, po up to 3 hrs by EEG/EMG analysis; assay type: functional, organism-based; in short: as §1
Mus musculus [7] = assay: Reduction in locomotor activity in ddY mouse model at 100 mg/kg, po after 1 hr; assay type: functional, organism-based; parameters: dose 100 mg/kg
In short: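 Male ddY mice kept on 12-h light/dark cycle; oral 10, 30 or 100 mg/kg (DMSO stock diluted twentyfold in 10% Cremophor EL/saline), n = 8 per dose, vehicle n = 16. Ambulation counted as infrared beam breaks in an open-field box over 1 h after dosing; mean ± SEM, one-way ANOVA with Dunnett versus vehicle.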

Mus musculus [8] = assay: Induction of non-REM sleep in C57BL/6NCrlCrlj mouse at 100 mg/kg up to 3 hrs by EEG/EMG analysis; assay type: functional, organism-based; parameters: dose 100 mg/kg
In short: (§2)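 Oral dosing immediately before lights out, vehicle 10% Cremophor EL, 5% DMSO in saline (n = 7 per group). EEG/EMG amplified, filtered (50 Hz line), sampled at 128 Hz. Recordings were scored automatically in 10-s epochs as wakefulness, non-REM or REM sleep and checked by a blinded observer. Minutes were summed over 3 h from dosing relative to vehicle, with one-way ANOVA and Dunnett test.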

Mus musculus [9] = assay: Induction of sleep in C57BL/6NCrlCrlj mouse assessed as reduction in wakefulness time at 100 mg/kg up to 3 hrs by EEG/EMG analysis; assay type: functional, organism-based; parameters: dose 100 mg/kg; in short: as §2
[10] = Drug uptake in CSF of C57BL/6N mouse at 100 mg/kg, po after 3 hrs; assay type: ADME, organism-based, Cerebrospinal fluid; parameters: dose 100 mg/kg, route oral; settings: read-out: Drug uptake
In short: (§3)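 Male C57BL/6N mice given single oral 100 mg/kg (suspension in 0.5% methylcellulose, or saline/Cremophor EL/DMSO 85:10:5). At 1 or 3 h, CSF taken from cisterna magna under pentobarbital, then aortic blood for plasma. Samples protein-precipitated with methanol/acetonitrile plus propranolol internal standard; LC/MS/MS in positive MRM mode, 1/x²-weighted calibration; mean ± SEM.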

[11] = Drug uptake in CSF of C57BL/6N mouse at 100 mg/kg, po after 1 hr; assay type: ADME, organism-based, Cerebrospinal fluid; parameters: dose 100 mg/kg, route oral; settings: read-out: Drug uptake; in short: as §3
[12] = Plasma concentration in C57BL/6N mouse at 100 mg/kg, po after 3 hrs; assay type: ADME, organism-based; parameters: dose 100 mg/kg, route oral; in short: as §3
[13] = Plasma concentration in C57BL/6N mouse at 100 mg/kg, po after 1 hr; assay type: ADME, organism-based; parameters: dose 100 mg/kg, route oral; in short: as §3

Compound | Ki [1] | Ki (Orexin receptor type 2) | solubility at 0.25 h [2] | Ratio [3] | further results
COc1ccc(OC[C@@]2(c3ccccc3)C[C@H]2C(=O)N2CCCc3ccccc32)cc1OC | > 10 µM | > 10 µM |  |  | 
COc1ccc([C@]2(COc3ccccc3)C[C@H]2C(=O)Nc2ccccn2)cc1OC | > 10 µM | 0.129 µM |  |  | 
COc1ccc(OC[C@@]2(c3ccccc3)C[C@H]2C(=O)Nc2cc(C)on2)cc1OC | 0.505 µM | 0.028 µM | < 1 µM |  | 
COc1ccc(OC[C@@]2(c3ccccc3)C[C@H]2C(=O)c2ccccc2)cc1OC | > 10 µM | 8.65 µM |  |  | 
COc1ccc(OC[C@@]2(c3ccccc3)C[C@H]2C(=O)Nc2ccccn2)cc1 | 5.54 µM | 0.588 µM |  |  | 
COc1ccc(OC[C@@]2(c3ccccc3)C[C@H]2C(=O)Nc2ccncc2)cc1OC | 1.42 µM | 0.085 µM |  | 4.9 | 
COCc1ccc(OC[C@@]2(c3ccccc3)C[C@H]2C(=O)Nc2ccccn2)cc1OC | 0.772 µM | 3.34 µM |  |  | 
COc1ccc(OCC2(c3ccccc3)CC2C(=O)Nc2ccc(C#N)cn2)cc1OC (single isomer, unassigned; (-)) [listing 1 of 2 here] |  |  |  |  | Activity (Mus musculus [4]): Dose-dependent effect; Activity (Mus musculus [5]): Dose-dependent effect; Activity (Mus musculus [6]): inactive; Activity (Mus musculus [7]): Active
COc1ccc(OC[C@@]2(c3ccccc3)C[C@H]2C(=O)Nc2ccccn2)cc1OC | 1.07 µM | 0.036 µM | 32 µM (≈ 12.9 µg/mL) | 0.9 | 
COc1ccc(OC[C@@]2(c3ccccc3)C[C@H]2C(=O)NC2CCCCC2)cc1OC | 2.99 µM | 7.85 µM |  |  | 
COc1ccc(OC[C@@]2(c3ccccc3)C[C@H]2C(=O)Nc2ncc(C)s2)cc1OC | 0.291 µM | 0.035 µM | < 1 µM | 2.4 | 
COc1ccc(OCC2(c3ccccc3)CC2C(=O)Nc2ccc(C#N)cn2)cc1OC (single isomer, unassigned; (+)) | > 2 µM | > 2 µM |  |  | 
COc1ccc(OC[C@@]2(c3ccccc3)C[C@H]2CNc2ccccc2)cc1OC | 4.16 µM | 4.23 µM |  |  | 
COc1cccc(OC[C@@]2(c3ccccc3)C[C@H]2C(=O)Nc2ccccn2)c1 | > 10 µM | 1.33 µM |  |  | 
COc1ccc(OC[C@@]2(c3ccccc3)C[C@H]2C(=O)N(C)c2ccccc2)cc1OC | 7.54 µM | 4.68 µM |  |  | 
Cc1ccc(-c2nc3ccc(C)cn3c2CC(=O)N(C)C)cc1 |  |  |  |  | Activity (Mus musculus [8]): Active; Activity (Mus musculus [9]): Active
COc1ccc(OC[C@@]2(c3ccccc3)C[C@H]2C(=O)Nc2cc(C#N)ccn2)cc1OC | 0.103 µM | 0.034 µM | 10 µM (≈ 4.29 µg/mL) | 1 | 
COCc1cc(OC[C@@]2(c3ccccc3)C[C@H]2C(=O)Nc2ccccn2)ccc1OC | 0.747 µM | 0.384 µM |  |  | 
COc1ccc(OC[C@@]2(c3ccccc3)C[C@H]2C(=O)Nc2ccccc2)cc1OC | 0.0072 µM | 0.0072 µM | 2 µM (≈ 0.807 µg/mL) | 0.6 | 
COc1ccc(OC[C@@]2(c3ccccc3)C[C@H]2C(=O)Cc2ccccc2)cc1OC | > 10 µM | > 10 µM |  |  | 
COc1ccc(OC[C@@]2(c3ccccc3)C[C@H]2C(=O)Nc2ccc(C#N)cn2)cc1OC (racemic) | 0.123 µM | 0.014 µM | 22 µM (≈ 9.45 µg/mL) | 1.1 | 
COc1ccc(OCC2(c3ccccc3)CC2C(=O)Nc2ccc(C#N)cn2)cc1OC (single isomer, unassigned; (-)) [listing 2 of 2 here] | 0.106 µM | 0.005 µM | 15 µM (≈ 6.44 µg/mL) | 1.1 | concentration at 3 h [10]: 0.094 µM; concentration at 1 h [11]: 0.245 µM; concentration at 3 h [12]: 3.74 µM; concentration at 1 h [13]: 9.9 µM
Cc1nc(C(=O)N2CCCC[C@H]2CNC(=O)c2cccc3occc23)c(-c2ccc(F)cc2)s1 [SB-649868] |  | 0.0085 µM |  |  | 
COc1ccc(OC[C@@]2(c3ccccc3)C[C@H]2C(=O)Nc2cccnc2)cc1OC | 0.206 µM | 0.051 µM |  | 3.4 | 
COc1ccc(OC[C@@]2(c3ccccc3)C[C@H]2C(=O)Nc2nc(C)cs2)cc1OC | 0.832 µM | 0.014 µM | 11 µM (≈ 4.67 µg/mL) | 1.5 | 
O=C(Nc1ccccn1)[C@@H]1C[C@@]1(COc1ccccc1)c1ccccc1 | 6.84 µM | 0.967 µM |  |  | 
